In paper PMC9306447 (Clinical Cancer Research, 2022):
Where “and” joins values, the source holds several entries; their conditions need not be identical. Identical values can stand only once. Like-named read-outs stand apart in the source and are kept apart here.

Key:
[1] = daily dose; cited from earlier work
FAK = settings: read-out: biochemical IC50; cited from earlier work
IGF1R = settings: read-out: biochemical IC50; cited from earlier work
[2] = Ceritinib concentrations in brain tumor and CSF and extent of CNS penetration; assay type: in vivo, human; settings: for Total drug tumor conc. EN / Unbound drug tumor conc. EN: enhancing tumor; for Total drug tumor conc. NE / Unbound drug tumor conc. NE: nonenhancing tumor
[3] = Fraction unbound in brain tumor tissue by equilibrium dialysis; assay type: in vitro ADME, human; settings: for Fraction unbound EN: enhancing tumor tissue; for Fraction unbound NE: nonenhancing tumor tissue
Outline: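 Patients with brain metastasis or recurrent glioblastoma took the test compound orally for 10 days: 750 mg/day fasted or 450 mg/day with food. Tumor was resected 2 to 4, 6 to 8 or 23 to 25 h after the 10th dose. Regions were gadolinium-enhancing or, for glioblastoma, also nonenhancing, defined by preoperative MRI and intraoperative neuronavigation. Fraction unbound was measured by equilibrium dialysis, with total drug by LC-MS/MS.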

[4] = test system: ALK(+) NSCLC brain metastases; settings: ASCEND-1, cited from earlier work
[5] = test system: ALK(+) NSCLC with brain metastases; settings: across all four arms of ASCEND-7; cited from earlier work
human plasma proteins = assay: Fraction unbound in plasma by equilibrium dialysis; assay type: in vitro ADME; settings: patient plasma; median and range
Outline: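 Patient plasma came from subjects dosed orally with the test compound for 10 days (750 mg/day fasted or 450 mg/day fed). Blood was sampled on day 9 and intraoperatively, centrifuged at 4°C, 1,500 g for 10 min, and the plasma stored at −80°C. Fraction unbound was measured by equilibrium dialysis; unbound concentration is total concentration (LC-MS/MS) times fraction unbound.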

[6] = Steady-state plasma PK of total and unbound ceritinib; assay type: in vivo, human; settings: for Css,max / Tss,max: plasma
[7] = Clinical safety, adverse events graded by CTCAE; assay type: in vivo, human; settings: 10 patients
[8] = mean of patients, all time points
[9] = median of patients, all time points
[10] = individual patients 7, 9, 13, 6–8 h after 10th dose, 450 mg/day
[11] = individual patients 8, 14, 23–25 h after 10th dose, 450 mg/day
[12] = individual patients 5, 11, 2–4 h after 10th dose, 450 mg/day
[13] = individual patients 7, 9, 13 (resection 6–8 h)
[14] = individual patients 8, 14 (resection 23–25 h)
[15] = median (range given) of patients
[16] = total ceritinib, arithmetic mean of 10 patients (750 or 450 mg/day)
[17] = total ceritinib, geometric mean of 10 patients (750 or 450 mg/day)
[18] = unbound ceritinib, arithmetic mean of 10 patients (750 or 450 mg/day)
[19] = unbound ceritinib, geometric mean of 10 patients (750 or 450 mg/day)

Cc1cc(Nc2ncc(Cl)c(Nc3ccccc3S(=O)(=O)C(C)C)n2)c(OC(C)C)cc1C1CCNCC1 [ceritinib, 5-chloro-N2-(2-isopropoxy-5-methyl-4-(piperidin-4-yl)phenyl)-N4-(2-(isopropylsufonyl)phenyl)pyrimidine-2,4-diamine]
maximally tolerated dose (MTD) [1]: 750 mg | IC50 (FAK): 30 nM | IC50 (IGF1R): 8 nM | CSF concentration ([2]; individual patient 14, 23–25 h after 10th dose, 450 mg/day): 0.015 µM | CSF concentration ([2]; individual patients 7, 13, 6–8 h after 10th dose, 450 mg/day): 0.003 µM and 0.015 µM | CSF concentration [2, 8]: 0.022 µM | CSF concentration [2, 9]: 0.012 µM | Total drug tumor conc. EN [2, 10]: 17.770 nmol/mg and 28.484 nmol/mg and 58.893 nmol/mg | Unbound drug tumor conc. EN [2, 10]: 0.001 nmol/mg and 0.043 nmol/mg and 0.018 nmol/mg | Total drug tumor conc. EN [2, 11]: 18.340 nmol/mg and 43.715 nmol/mg | Unbound drug tumor conc. EN [2, 11]: 0.055 nmol/mg and 0.063 nmol/mg | Total drug tumor conc. EN [2, 8]: 46.954 nmol/mg | Unbound drug tumor conc. EN [2, 8]: 0.117 nmol/mg | Total drug tumor conc. EN [2, 9]: 36.100 nmol/mg | Unbound drug tumor conc. EN [2, 9]: 0.048 nmol/mg | unbound concentration in enhancing tumor ([2]; median): 48 nM | unbound concentration in nonenhancing tumor ([2]; median): 6 nM | Total drug tumor conc. NE [2, 12]: 36.351 nmol/mg and 1.259 nmol/mg | Unbound drug tumor conc. NE [2, 12]: 0.017 nmol/mg and BLQ | Total drug tumor conc. NE [2, 8]: 9.674 nmol/mg | Unbound drug tumor conc. NE [2, 8]: 0.008 nmol/mg | Total drug tumor conc. NE [2, 9]: 2.771 nmol/mg | Unbound drug tumor conc. NE [2, 9]: 0.006 nmol/mg | Fraction unbound EN ([3]; individual patients 1, 2, 3, 5, 11 (resection 2–4 h)): 1.618% and 0.039% and 0.047% and 0.056% | Fraction unbound EN [3, 13]: 0.006% and 0.153% and 0.030% | Fraction unbound EN [3, 14]: 0.298% and 0.144% | Fraction unbound EN [3, 15]: 0.006%–1.6% and 0.051% | Fraction unbound NE ([3]; individual patients 5, 11 (resection 2–4 h)): 0.045% and 0.006% | Fraction unbound NE [3, 13]: 0.006% and 0.163% and 0.030% | Fraction unbound NE [3, 14]: 0.090% and 0.213% | Fraction unbound NE [3, 15]: 0.045% and 0.006%–0.21% | fraction unbound in the tumor relative to the median value ([3]; patient 1, breast cancer brain metastasis): approximately 30 fold | intracranial disease control rate ([4]; ALKi-naïve patients (15/19)): 78.9% | intracranial disease control rate ([4]; ALKi-pretreated patients (49/75)): 65.3% | disease control rate (DCR), intracranial [5]: High disease control rate | fraction unbound in human plasma (human plasma proteins): 1.4% and 0.6%–2.6% | Css,max [6, 16]: 1279 nM | Tss,max [6, 16]: 6.1 h | Css,max [6, 17]: 1230 nM | Tss,max [6, 17]: 5.9 h | CL/F [6, 16]: 42.5 L/h | fluctuation between steady-state peak and trough plasma concentrations ([6]; total ceritinib, geometric mean): 1.4 fold | CL/F ([6]; total ceritinib, individual patients 1-3 (brain metastases), 750 mg/day fasted): 29.8 L/h and 66.9 L/h and 54.6 L/h | CL/F ([6]; total ceritinib, individual patients 5-14 (glioblastoma), 450 mg/day with food): 35.9 L/h and 39.8 L/h and 34.1 L/h and 34.7 L/h and 40.8 L/h and 37.8 L/h and 50.1 L/h | Css,max [6, 18]: 19 nM | Tss,max [6, 18]: 9.3 h | Css,max [6, 19]: 15 nM | Tss,max [6, 19]: 7.0 h | tolerability of presurgical ceritinib ([7]; 10-day presurgical course): well tolerated | severity of toxicities at least possibly related to ceritinib ([7]; CTCAE 4.0): minor (CTCAE 4.0 grades 1 and 2)
